According to PubChem BioAssay AID1556 (The Scripps Research Institute Molecular Screening Center, 2009):
Screen size: about 290,000 compounds; about 1,300 (0.45%) were called active.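 Rule for the calls: active = inhibition above the mean plus 3 SD of all compounds in the same screening run (cut at about 4.5% in these data); inactive = the rest.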 The full list was thinned out, with actives kept by preference.

System: metallo-beta-lactamase IMP-1 (Pseudomonas aeruginosa)
Assay: IMP-1 metallo-beta-lactamase inhibitors, primary screen, biochemical, epi-absorbance readout, Pseudomonas aeruginosa enzyme (AID 1556);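 note: 0% = IMP-1 with DMSO and 100% = DMSO wells lacking enzyme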
Conditions: purified IMP-1, nitrocefin hydrolysis, epi-absorbance fluorescence; at 5.6 µM; hits give high values
In short: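 Assay system: purified recombinant IMP-1 beta-lactamase. Input: IMP-1 0.2 nM before substrate addition. Buffer or medium: Zinc- and detergent-supplemented HEPES buffer, pH 7.1. Schedule: 25 °C, 15 min preincubation, 25 min reaction. Signal: Epi-absorbance fluorescence, 480 nm excitation, 530 nm emission. Evaluation: percent inhibition from optical density relative to buffer-blank wells.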

Row | SMILES | inhibition
1 | Clc1ccc2nc3c(c(-c4ccccc4)c2c1)CNCC3 | -2.18% (inactive)
2 | CCOC(=O)C1SC2(C(F)(F)C(F)F)CC1(O)c1c(c(OC)c3occc3c1OC)O2 (stereo not given) | -3.5% (inactive)
3 | COc1cc2nc(N3CCN(C(=O)[C@@H]4CCCO4)CC3)nc(N)c2cc1OC | -4.21% (inactive)
4 | CCN1C(=O)C(=Cc2c(C)n(CC(=O)NCC3CCCO3)c3ccccc23)C(=O)N(CC)C1=S (stereo not given) | 20% (active)
5 | Cc1ccc(C)c(NC2=NCCCS2)c1 | -1.87% (inactive)
6 | CC1(C)C(c2ccccc2)=NC(c2cccnc2)=[N+]1[O-] | -4.75% (inactive)
7 | C[N+]12CN3CN(CN(C3)C1)C2 | 5.56% (active)
8 | CCCCn1c(=O)c(C(=O)Nc2ccccc2Cl)c(O)c2ccccc21 | -1.42% (inactive)
9 | O=C(O)c1ccccc1NC(=O)C1C2CCC(O2)C1C(=O)O (stereo not given) | -2.48% (inactive)
10 | Cc1cccc(OP(=O)(Oc2cccc(C)c2)OC(c2ccccc2)C(F)(F)F)c1 (stereo not given) | -4.97% (inactive)
